Test results: ChEMBL document CHEMBL3091364, “Benzyloxybenzylammonium chlorides: Simple amine salts that display anticonvulsant activity” (Bioorg Med Chem, 2013)

Columns and labels:
[1] = molecular target: T1, Alpha-2B adrenergic receptor (Homo sapiens) (UniProt P18089); assay: Inhibition of adrenergic alpha-2B receptor (unknown origin) at 10 uM relative to control
T1 sequence (whole entry): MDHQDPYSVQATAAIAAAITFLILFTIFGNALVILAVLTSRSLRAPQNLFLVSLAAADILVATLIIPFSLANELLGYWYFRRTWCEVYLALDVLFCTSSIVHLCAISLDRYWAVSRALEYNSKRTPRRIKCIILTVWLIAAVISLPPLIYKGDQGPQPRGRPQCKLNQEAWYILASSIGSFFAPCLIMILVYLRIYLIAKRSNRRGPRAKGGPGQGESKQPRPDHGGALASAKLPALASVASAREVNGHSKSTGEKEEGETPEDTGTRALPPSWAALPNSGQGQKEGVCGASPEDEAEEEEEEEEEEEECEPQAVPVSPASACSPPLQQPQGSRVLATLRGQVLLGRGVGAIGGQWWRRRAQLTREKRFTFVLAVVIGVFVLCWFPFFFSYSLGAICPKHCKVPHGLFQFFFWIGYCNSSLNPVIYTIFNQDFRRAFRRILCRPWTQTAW

[2] = molecular target: Beta-3 adrenergic receptor (Homo sapiens) (UniProt P13945); assay: Inhibition of adrenergic beta-3 receptor (unknown origin) at 10 uM relative to control
[3] = molecular target: Sodium-dependent noradrenaline transporter (Homo sapiens) (UniProt P23975); assay: Inhibition of NET (unknown origin) at 10 uM relative to control
[4] = molecular target: Sodium-dependent serotonin transporter (Homo sapiens) (UniProt P31645); assay: Inhibition of SERT (unknown origin) at 10 uM relative to control
[5] = molecular target: D(1A) dopamine receptor (Homo sapiens) (UniProt P21728); assay: Inhibition of dopaminergic D1 receptor (unknown origin) at 10 uM relative to control
[6] = molecular target: 5-hydroxytryptamine receptor 7 (Homo sapiens) (UniProt P34969); assay: Inhibition of 5-HT7 receptor (unknown origin) at 10 uM relative to control
[7] = molecular target: T2, Alpha-1B adrenergic receptor (Homo sapiens) (UniProt P35368); assay: Inhibition of adrenergic alpha-1B receptor (unknown origin) at 10 uM relative to control
T2 sequence (whole entry): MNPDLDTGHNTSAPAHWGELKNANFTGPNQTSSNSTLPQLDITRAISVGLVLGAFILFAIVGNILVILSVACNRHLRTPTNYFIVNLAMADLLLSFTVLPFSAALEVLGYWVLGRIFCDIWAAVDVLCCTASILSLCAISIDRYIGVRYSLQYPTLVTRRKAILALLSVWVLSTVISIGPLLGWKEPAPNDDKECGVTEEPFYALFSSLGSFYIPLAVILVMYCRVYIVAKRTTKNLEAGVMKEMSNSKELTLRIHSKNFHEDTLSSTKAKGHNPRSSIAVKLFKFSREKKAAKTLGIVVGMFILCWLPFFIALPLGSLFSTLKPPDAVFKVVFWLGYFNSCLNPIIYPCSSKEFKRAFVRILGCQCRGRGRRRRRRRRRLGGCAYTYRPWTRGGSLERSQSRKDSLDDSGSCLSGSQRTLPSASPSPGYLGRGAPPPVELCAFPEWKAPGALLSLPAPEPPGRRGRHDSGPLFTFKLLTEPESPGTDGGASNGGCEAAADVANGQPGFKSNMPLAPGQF

[8] = molecular target: 5-hydroxytryptamine receptor 6 (Homo sapiens) (UniProt P50406); assay: Inhibition of 5-HT6 receptor (unknown origin) at 10 uM relative to control
[9] = molecular target: 5-hydroxytryptamine receptor 5A (Homo sapiens) (UniProt P47898); assay: Inhibition of 5-HT5A receptor (unknown origin) at 10 uM relative to control
Homo sapiens = organism: Homo sapiens; assay: Inhibition of sigma-2 receptor (unknown origin) at 10 uM relative to control
[10] = molecular target: Sodium-dependent dopamine transporter (Homo sapiens) (UniProt Q01959); assay: Inhibition of DAT (unknown origin) at 10 uM relative to control
[11] = molecular target: T3, 5-hydroxytryptamine receptor 1A (Homo sapiens) (UniProt P08908); assay: Inhibition of 5-HT1A receptor (unknown origin) at 10 uM relative to control
T3 sequence (whole entry): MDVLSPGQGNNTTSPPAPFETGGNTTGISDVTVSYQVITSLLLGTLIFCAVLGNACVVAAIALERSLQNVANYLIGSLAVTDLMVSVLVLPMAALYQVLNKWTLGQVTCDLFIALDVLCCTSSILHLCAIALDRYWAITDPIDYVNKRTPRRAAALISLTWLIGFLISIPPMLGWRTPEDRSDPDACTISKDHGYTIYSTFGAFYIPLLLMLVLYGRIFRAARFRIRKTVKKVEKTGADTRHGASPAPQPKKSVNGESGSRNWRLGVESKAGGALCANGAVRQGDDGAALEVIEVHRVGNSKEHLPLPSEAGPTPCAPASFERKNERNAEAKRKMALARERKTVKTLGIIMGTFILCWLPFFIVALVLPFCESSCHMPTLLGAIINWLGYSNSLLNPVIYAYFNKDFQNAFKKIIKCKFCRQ

[12] = molecular target: Translocator protein (Homo sapiens) (UniProt P30536); assay: Inhibition of PBR (unknown origin) at 10 uM relative to control
[13] = molecular target: Sigma non-opioid intracellular receptor 1 (Homo sapiens) (UniProt Q99720); assay: Inhibition of sigma-1 receptor (unknown origin) at 10 uM relative to control
Rattus norvegicus [14] = assay: Anticonvulsant activity in po dosed albino Sprague-Dawley rat assessed as protection against maximal electroshock-induced seizures measured at 0.25 to 4 hrs; format: functional
In short: (§1)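 Screened under the NINDS ASP in male albino Carworth Farms No. 1 mice (ip) or male albino Sprague-Dawley rats (ip or po), using MES, 6 Hz (32 mA) and subcutaneous pentylenetetrazol seizure tests. Initial qualitative tests used preset doses (e.g., 30, 50, 100 mg/kg). ED50 values with 95% confidence intervals came from dose–response data collected at the time of peak effect.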

Mus musculus = assay: Anticonvulsant activity in ip dosed albino CF-1 mouse assessed as protection against 6 Hz psychomotor seizure measured at 2 hrs; format: functional; settings: albino CF-1, ip; in short: as §1
Rattus norvegicus [15] = assay: Anticonvulsant activity in ip dosed albino Sprague-Dawley rat assessed as protection against maximal electroshock-induced seizures measured at 0.25 to 4 hrs; format: functional; in short: as §1

Chain of 5-hydroxytryptamine receptor 6 (Homo sapiens) (P50406 whole entry): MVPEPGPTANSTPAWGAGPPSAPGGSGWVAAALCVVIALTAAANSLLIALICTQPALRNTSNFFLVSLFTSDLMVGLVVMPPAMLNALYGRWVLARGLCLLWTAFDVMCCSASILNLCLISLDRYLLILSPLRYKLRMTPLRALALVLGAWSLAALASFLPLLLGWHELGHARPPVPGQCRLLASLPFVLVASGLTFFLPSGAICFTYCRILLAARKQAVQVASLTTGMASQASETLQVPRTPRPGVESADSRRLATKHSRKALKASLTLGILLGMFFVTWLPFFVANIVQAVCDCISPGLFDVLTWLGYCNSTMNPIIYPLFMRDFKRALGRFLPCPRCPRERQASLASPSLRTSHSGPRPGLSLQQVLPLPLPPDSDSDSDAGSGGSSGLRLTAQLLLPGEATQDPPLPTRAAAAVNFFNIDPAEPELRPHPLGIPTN
Chain of D(1A) dopamine receptor (Homo sapiens) (P21728 whole entry): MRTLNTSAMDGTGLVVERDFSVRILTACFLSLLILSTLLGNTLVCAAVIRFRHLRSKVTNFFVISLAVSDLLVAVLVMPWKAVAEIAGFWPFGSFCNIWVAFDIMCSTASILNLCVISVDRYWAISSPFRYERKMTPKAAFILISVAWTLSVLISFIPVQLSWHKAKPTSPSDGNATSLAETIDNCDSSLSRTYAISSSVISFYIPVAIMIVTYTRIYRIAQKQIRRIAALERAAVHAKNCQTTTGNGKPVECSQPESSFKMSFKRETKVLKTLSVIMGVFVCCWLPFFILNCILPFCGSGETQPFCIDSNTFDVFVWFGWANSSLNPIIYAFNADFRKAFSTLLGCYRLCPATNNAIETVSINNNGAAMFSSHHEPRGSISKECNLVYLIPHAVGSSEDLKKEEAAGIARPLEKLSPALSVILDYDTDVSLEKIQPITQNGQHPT
Chain of Sodium-dependent noradrenaline transporter (Homo sapiens) (P23975 whole entry): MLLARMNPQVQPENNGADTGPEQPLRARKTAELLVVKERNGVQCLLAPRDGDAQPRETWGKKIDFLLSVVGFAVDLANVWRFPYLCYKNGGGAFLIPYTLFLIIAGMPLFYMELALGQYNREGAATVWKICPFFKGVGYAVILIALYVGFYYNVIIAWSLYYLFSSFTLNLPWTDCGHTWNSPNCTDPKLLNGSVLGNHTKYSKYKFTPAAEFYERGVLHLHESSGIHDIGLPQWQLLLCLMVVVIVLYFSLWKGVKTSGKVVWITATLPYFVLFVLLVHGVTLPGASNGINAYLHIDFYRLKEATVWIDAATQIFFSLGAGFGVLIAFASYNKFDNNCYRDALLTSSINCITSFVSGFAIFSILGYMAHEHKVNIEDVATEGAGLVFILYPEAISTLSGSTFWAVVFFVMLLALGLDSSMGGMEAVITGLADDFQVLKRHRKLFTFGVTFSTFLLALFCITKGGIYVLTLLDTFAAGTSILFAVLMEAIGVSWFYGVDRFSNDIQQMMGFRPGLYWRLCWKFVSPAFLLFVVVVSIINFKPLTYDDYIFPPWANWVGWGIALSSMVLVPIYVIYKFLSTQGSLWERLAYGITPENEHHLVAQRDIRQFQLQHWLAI
Chain of Sigma non-opioid intracellular receptor 1 (Homo sapiens) (Q99720 whole entry): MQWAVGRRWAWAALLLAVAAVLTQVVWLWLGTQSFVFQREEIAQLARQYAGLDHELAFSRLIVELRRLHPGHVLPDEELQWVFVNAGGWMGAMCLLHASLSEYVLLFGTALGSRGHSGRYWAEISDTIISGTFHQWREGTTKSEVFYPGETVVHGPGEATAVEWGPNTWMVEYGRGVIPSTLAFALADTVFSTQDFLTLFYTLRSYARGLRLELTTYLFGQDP
Chain of Sodium-dependent serotonin transporter (Homo sapiens) (P31645 whole entry, looked up): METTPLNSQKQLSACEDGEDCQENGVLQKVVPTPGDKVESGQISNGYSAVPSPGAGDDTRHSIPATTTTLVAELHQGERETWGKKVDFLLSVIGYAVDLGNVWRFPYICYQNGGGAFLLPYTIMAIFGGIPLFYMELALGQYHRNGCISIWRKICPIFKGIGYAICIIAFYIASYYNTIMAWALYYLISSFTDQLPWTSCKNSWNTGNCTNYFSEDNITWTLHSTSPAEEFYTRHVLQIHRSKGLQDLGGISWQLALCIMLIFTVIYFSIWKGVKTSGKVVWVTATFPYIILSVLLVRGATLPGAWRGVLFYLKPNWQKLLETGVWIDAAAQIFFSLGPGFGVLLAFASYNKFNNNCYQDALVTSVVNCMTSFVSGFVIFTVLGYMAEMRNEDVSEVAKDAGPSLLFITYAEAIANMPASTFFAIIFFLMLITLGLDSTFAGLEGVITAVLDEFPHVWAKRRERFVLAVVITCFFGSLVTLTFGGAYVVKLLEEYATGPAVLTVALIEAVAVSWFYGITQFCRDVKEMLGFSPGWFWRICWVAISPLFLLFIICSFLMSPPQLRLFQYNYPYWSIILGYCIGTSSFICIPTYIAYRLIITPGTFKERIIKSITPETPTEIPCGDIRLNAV
Chain of Sodium-dependent dopamine transporter (Homo sapiens) (Q01959 whole entry): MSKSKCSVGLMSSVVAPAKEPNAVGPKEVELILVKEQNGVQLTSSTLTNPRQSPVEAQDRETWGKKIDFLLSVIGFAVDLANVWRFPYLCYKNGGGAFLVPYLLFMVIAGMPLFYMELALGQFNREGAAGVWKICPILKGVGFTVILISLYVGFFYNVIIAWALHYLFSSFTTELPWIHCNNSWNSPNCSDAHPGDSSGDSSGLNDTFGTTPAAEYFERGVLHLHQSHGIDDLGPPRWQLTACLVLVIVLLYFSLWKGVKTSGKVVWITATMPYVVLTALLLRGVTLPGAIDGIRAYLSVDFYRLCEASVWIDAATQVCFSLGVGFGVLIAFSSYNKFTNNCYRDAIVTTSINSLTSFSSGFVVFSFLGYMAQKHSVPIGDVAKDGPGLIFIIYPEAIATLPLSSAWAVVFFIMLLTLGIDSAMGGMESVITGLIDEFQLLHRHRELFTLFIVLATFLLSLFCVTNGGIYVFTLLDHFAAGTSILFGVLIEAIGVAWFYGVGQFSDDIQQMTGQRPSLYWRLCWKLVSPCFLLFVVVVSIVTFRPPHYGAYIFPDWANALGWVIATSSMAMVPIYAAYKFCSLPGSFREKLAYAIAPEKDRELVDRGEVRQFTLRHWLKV
Chain of Beta-3 adrenergic receptor (Homo sapiens) (P13945 whole entry, looked up): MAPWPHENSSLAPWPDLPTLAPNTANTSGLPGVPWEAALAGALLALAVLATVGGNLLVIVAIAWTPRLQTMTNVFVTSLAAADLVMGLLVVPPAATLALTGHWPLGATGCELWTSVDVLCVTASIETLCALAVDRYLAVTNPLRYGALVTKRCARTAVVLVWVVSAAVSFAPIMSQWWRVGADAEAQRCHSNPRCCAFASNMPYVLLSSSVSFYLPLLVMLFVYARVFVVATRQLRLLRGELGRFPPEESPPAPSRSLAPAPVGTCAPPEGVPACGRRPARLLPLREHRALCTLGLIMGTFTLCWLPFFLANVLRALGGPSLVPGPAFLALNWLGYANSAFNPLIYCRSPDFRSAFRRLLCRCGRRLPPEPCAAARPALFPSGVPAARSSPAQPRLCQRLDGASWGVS
Chain of Translocator protein (Homo sapiens) (P30536 whole entry): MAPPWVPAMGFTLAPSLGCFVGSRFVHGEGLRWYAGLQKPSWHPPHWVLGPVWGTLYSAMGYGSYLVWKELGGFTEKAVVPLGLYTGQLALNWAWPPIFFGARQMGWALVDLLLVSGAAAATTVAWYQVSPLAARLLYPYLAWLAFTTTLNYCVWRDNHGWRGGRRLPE
Chain of 5-hydroxytryptamine receptor 5A (Homo sapiens) (P47898 whole entry): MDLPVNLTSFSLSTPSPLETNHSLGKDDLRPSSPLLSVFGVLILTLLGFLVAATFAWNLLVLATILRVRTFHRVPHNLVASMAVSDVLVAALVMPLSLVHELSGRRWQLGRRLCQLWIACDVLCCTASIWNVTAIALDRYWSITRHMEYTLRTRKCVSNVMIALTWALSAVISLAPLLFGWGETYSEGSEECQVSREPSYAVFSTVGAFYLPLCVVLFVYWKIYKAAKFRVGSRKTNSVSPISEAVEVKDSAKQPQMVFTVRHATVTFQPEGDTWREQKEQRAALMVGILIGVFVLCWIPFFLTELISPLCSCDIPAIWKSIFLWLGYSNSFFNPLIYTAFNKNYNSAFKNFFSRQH
Chain of 5-hydroxytryptamine receptor 7 (Homo sapiens) (P34969 whole entry): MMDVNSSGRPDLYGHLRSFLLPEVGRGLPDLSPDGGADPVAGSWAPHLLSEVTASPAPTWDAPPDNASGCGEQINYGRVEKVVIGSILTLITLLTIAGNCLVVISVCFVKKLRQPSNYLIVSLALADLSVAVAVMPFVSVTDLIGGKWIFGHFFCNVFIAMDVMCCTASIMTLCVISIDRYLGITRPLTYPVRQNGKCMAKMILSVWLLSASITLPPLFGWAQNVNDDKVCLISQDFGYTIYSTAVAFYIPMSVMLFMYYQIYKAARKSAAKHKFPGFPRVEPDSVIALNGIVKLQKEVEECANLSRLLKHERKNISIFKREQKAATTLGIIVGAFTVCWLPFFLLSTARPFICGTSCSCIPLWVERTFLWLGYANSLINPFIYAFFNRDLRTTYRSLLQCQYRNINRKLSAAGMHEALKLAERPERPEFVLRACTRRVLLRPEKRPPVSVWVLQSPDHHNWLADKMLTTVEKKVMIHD

| Compound | inhibition [1] [%] | inhibition [2] [%] | inhibition [3] [%] | inhibition [4] [%] | inhibition [5] [%] | inhibition [6] [%] | inhibition [7] [%] | inhibition [8] [%] | inhibition [9] [%] | inhibition (Homo sapiens) [%] | inhibition [10] [%] | inhibition [11] [%] | inhibition [12] [%] | inhibition [13] [%] | ED50 (Rattus norvegicus [14]) [mg/kg] | ED50 (Mus musculus) [mg/kg] | ED50 (Rattus norvegicus [15]) [mg/kg] |
| --- | --- | --- | --- | --- | --- | --- | --- | --- | --- | --- | --- | --- | --- | --- | --- | --- | --- |
| Cl.NCc1ccc(OCc2ccccc2OC(F)(F)F)cc1 | 29.5 | 26.8 | 29.3 | 31.4 | -2.5 | 38.7 | -2.4 | 22 | -0.1 | 89.8 | 50.7 | 10.1 | 4.7 | 92.9 |  |  |  |
| Cl.NCc1ccc(OCc2ccc(F)cc2)cc1 | 37 | 5 | 59.9 | 71.3 | -1.9 | 67.7 |  | 18.1 | 8.5 | 67.6 | 48.2 | 36 | -2.3 | 92.7 | > 30 |  |  |
| Cl.NCc1ccc(OCc2ccccc2F)cc1 | 30.9 | 10.2 | 61.3 | 34.4 | -0.2 | 43.5 | 13.6 | 21.3 | -5.2 | 71.6 | 61.7 | 32.3 | 26.8 | 102 | > 30 |  | > 30 |
| Cl.NCc1ccc(OCc2ccc(OC(F)(F)F)cc2)cc1 | 49.9 | 17.5 | 60.1 | 10.6 | -9.4 | 29.3 | 4.1 | 8.9 | -1.8 | 86.4 | 70.5 | 22.3 | 5.6 | 91.1 | > 30 | 30 |  |

The next lines start with results.

| inhibition [1] [%] | inhibition [2] [%] | inhibition [3] [%] | inhibition [4] [%] | inhibition [5] [%] | inhibition [6] [%] | inhibition [7] [%] | inhibition [8] [%] | inhibition [9] [%] | inhibition (Homo sapiens) [%] | inhibition [10] [%] | inhibition [11] [%] | inhibition [12] [%] | inhibition [13] [%] | Compound | ED50 (Rattus norvegicus [14]) [mg/kg] | ED50 (Mus musculus) [mg/kg] | ED50 (Rattus norvegicus [15]) [mg/kg] |
| --- | --- | --- | --- | --- | --- | --- | --- | --- | --- | --- | --- | --- | --- | --- | --- | --- | --- |
| 72 | 16.9 | 83.9 | 76.5 | 2.9 | -1.9 | 11.4 | 52.4 | 44.9 | 80.5 | 84.1 | 7.5 | 50 | 89.4 | Cl.NCc1ccc(OCc2cccc(Cl)c2)cc1 | > 30 | 78 |  |
| 27.3 | 11.3 | 63.6 | 49.1 | -6 | 56.3 | 0.5 | 26.9 | 1.2 | 56.6 | 72.2 | 16 | 11.8 | 97.7 | Cl.NCc1ccc(OCc2ccccc2)cc1 | > 30 |  | > 30 |
| 44.3 | 13.6 | 58.5 | 55.7 | -3.3 | 43.6 | -3.8 | 34.3 | 0.2 | 87.5 | 45.5 | 50 | 3.6 | 96.9 | Cl.NCc1ccc(OCc2cccc(OC(F)(F)F)c2)cc1 | > 30 |  |  |
| 51.6 | -3.4 | 64.7 | 53.8 | 7.6 | 45.4 |  | 50.5 | 36.6 | 79.2 | 75.7 | 3.7 | 12 | 90.6 | Cl.NCc1ccc(OCc2ccc(Cl)cc2)cc1 | > 30 | < 100 | > 30 |
| 51.3 | 9.3 | 76.1 | 83.4 | -1.1 | 59.1 | 24.8 | 44.8 |  | 58.4 | 76.8 | 50.1 | 15.2 | 102 | Cl.NCc1ccc(OCc2cccc(F)c2)cc1 | > 30 |  | > 30 |
